From ChEMBL document CHEMBL1275429, “Pharmacodynamic characterization of ceftobiprole in experimental pneumonia caused by phenotypically diverse Staphylococcus aureus strains” (Antimicrob Agents Chemother, 2008)
Values after ≈ are worked out from the molar mass of the structure shown.

How the values were obtained:
[1] = Cmax in neutropenic BALB/cAnNCr mouse infected with Staphylococcus aureus at 1 mg/kg, sc administered as single dose after 6 hrs of infection; assay type: ADME, organism-based; set-up: dose 1 mg/kg, route subcutaneous; settings: in vivo
Summary of the method: (§1)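 Neutropenic female mice (cyclophosphamide i.p. 250 mg/kg day −4, 100 mg/kg day −1) with HA-MRSA 56 pneumonia (oral inoculum, 10^7 CFU/ml in 3% mucin). Single s.c. dose in sterile water. Plasma by intracardiac puncture at 0.25–4 h, six mice per time point, stabilized with citric acid. Assayed by validated HPLC (LOQ 0.01 µg/ml). Parameters from one-compartment analysis.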

[2] = test system: Staphylococcus aureus; assay: Antimicrobial activity against methicillin-susceptible Staphylococcus aureus 25923 infected in BALB/cAnNCr mouse assessed as decrease in bacterial density in lungs at 1 to 25 mg/kg, sc administered as 1 to 5 times/day after 24 hrs […] relative to control; assay type: functional; settings: dose mg/kg 1-5; route subcutaneous
Summary of the method: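 Neutropenic mice given oral S. aureus inoculum (10^7 CFU/ml in 3% mucin). s.c. dosing of 1–25 mg/kg, once to five times daily, began 6 h post-infection and ran 24 h, five mice per group, with sham-treated controls. Lung homogenates were plated on blood and Columbia agar at 35°C up to 48 h. Log10 CFU/ml at 24 h was compared with untreated controls.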

[3] = fAUC/MIC in neutropenic BALB/cAnNCr mouse plasma infected with Staphylococcus aureus at 1 to 25 mg/kg, sc administered 1 to 5 times/day after 24 hrs by HPLC; assay type: functional; settings: route subcutaneous
Summary of the method: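 Exposure indices used free plasma drug, correcting with 19% mouse protein binding supplied by the sponsor. The regimens were s.c. 1–25 mg/kg given 1–5 times daily for 24 h to neutropenic mice with S. aureus pneumonia. MICs were determined in triplicate by CLSI broth microdilution. PK came from the single-dose HPLC study.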

[4] = fT>MIC required for stasis inhibition of methicillin-suceptible Staphylococcus aureus 29213 infection in neutropenic BALB/cAnNCr mouse; assay type: functional
[5] = fCmax/MIC required for 50% inhibition of Staphylococcus aureus infection in neutropenic BALB/cAnNCr mouse; assay type: functional
[6] = fAUC/MIC required for 80% inhibition of Staphylococcus aureus infection in neutropenic BALB/cAnNCr mouse; assay type: functional
[7] = Tmax in neutropenic BALB/cAnNCr mouse infected with Staphylococcus aureus at 25 mg/kg, sc administered as single dose after 6 hrs of infection; assay type: ADME, organism-based; set-up: dose 25 mg/kg, route subcutaneous; settings: in vivo; summary of the method: as §1
[8] = test system: Staphylococcus aureus; assay: Antimicrobial activity against community acquired methicillin-resistant Staphylococcus aureus 144 by broth microdilution method; assay type: functional
Summary of the method: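 Broth microdilution run in triplicate following CLSI guidelines. Isolates were stored at –80°C in double-strength skim milk and subcultured twice on Trypticase soy agar with 5% sheep blood before testing.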

[9] = Tmax in neutropenic BALB/cAnNCr mouse infected with Staphylococcus aureus at 10 mg/kg, sc administered as single dose after 6 hrs of infection; assay type: ADME, organism-based; set-up: dose 10 mg/kg, route subcutaneous; settings: in vivo; summary of the method: as §1
[10] = fT>MIC required for 80% inhibition of community acquired methicillin-resistant Staphylococcus aureus 144 infection in neutropenic BALB/cAnNCr mouse; assay type: functional
Summary of the method: (§2)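 Same neutropenic murine pneumonia model, with 24-h lung log10 CFU change (5 mice per group; 1–25 mg/kg s.c., 1–5 times daily). […] ED50, ED80 and stasis exposures were taken from a sigmoid Emax fit for each isolate.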

[11] = AUC (0 to infinity) in neutropenic BALB/cAnNCr mouse infected with Staphylococcus aureus at 10 mg/kg, sc administered as single dose after 6 hrs of infection; assay type: ADME, organism-based; set-up: time infinity, dose 10 mg/kg, route subcutaneous; settings: plasma; summary of the method: as §1
[12] = test system: Staphylococcus aureus; assay: Antimicrobial activity against community acquired methicillin-resistant Staphylococcus aureus 147 infected in BALB/cAnNCr mouse assessed as decrease in bacterial density in lungs at 1 to 25 mg/kg, sc administered as 1 to 5 times/day after 24 hrs […] relative to control; assay type: functional; settings: route subcutaneous
Summary of the method: (§3)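 Female BALB/cAnNCr mice (7–9 weeks) were made neutropenic with cyclophosphamide i.p. at 250 mg/kg on day −4 and 100 mg/kg on day −1. Under isoflurane, mice received an oral inoculum in 3% mucin/saline, with nostrils blocked until aspiration. Drug (1–25 mg/kg s.c., once to five times daily, water vehicle) or sham started 6 h post-inoculation. Lungs were harvested at 24 h, homogenized and plated on blood and Columbia agar at 35°C. Mean log10 CFU/ml was compared with the 0-h untreated baseline; 5 mice per group.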

[13] = Elimination clearance in neutropenic BALB/cAnNCr mouse infected with Staphylococcus aureus at 10 mg/kg, sc administered as single dose after 6 hrs of infection; assay type: ADME, organism-based; set-up: dose 10 mg/kg, route subcutaneous; settings: in vivo; summary of the method: as §1
[14] = fT>MIC required for stasis inhibition of hospital acquired methicillin-resistant Staphylococcus aureus 56 infection in neutropenic BALB/cAnNCr mouse; assay type: functional; summary of the method: as §2
[15] = Elimination clearance in neutropenic BALB/cAnNCr mouse infected with Staphylococcus aureus at 1 mg/kg, sc administered as single dose after 6 hrs of infection; assay type: ADME, organism-based; set-up: dose 1 mg/kg, route subcutaneous; settings: in vivo; summary of the method: as §1
[16] = fT>MIC required for 50% inhibition of hospital acquired Staphylococcus aureus 152 infection in neutropenic BALB/cAnNCr mouse; assay type: functional
[17] = test system: Mus musculus; assay: Volume of distribution in neutropenic BALB/cAnNCr mouse infected with Staphylococcus aureus at 10 mg/kg, sc administered as single dose after 6 hrs of infection; assay type: ADME, organism-based; set-up: dose 10 mg/kg, route subcutaneous; settings: in vivo; summary of the method: as §1
[18] = test system: Staphylococcus aureus; assay: Antimicrobial activity against community acquired methicillin-resistant Staphylococcus aureus 144 infected in BALB/cAnNCr mouse assessed as decrease in bacterial density in lungs at 1 to 25 mg/kg, sc administered as 1 to 5 times/day after 24 hrs […] relative to control; assay type: functional; settings: route subcutaneous; summary of the method: as §3

With Nc1nc(/C(=N/O)C(=O)N[C@@H]2C(=O)N3C(C(=O)O)=C(/C=C4\CCN([C@@H]5CCNC5)C4=O)CS[C@H]23)ns1 [CEFTOBIPROLE] the Cmax [1] was 1740 ng/mL, the log10cfu [2] was 4.2 and the fAUC/MIC [3] was 2. For the same compound, the “fT>MIC” value [4] was 13.3%, the fCmax/MIC [5] was 2 and the fAUC/MIC [6] was 3. The Tmax [7] was 28.2 min, the MIC [8] was 1 µg/mL (≈ 1.87 µM) and the Tmax [9] was 9 min. The “fT>MIC” value [10] was 14.3%, the AUC(0-inf) [11] was 15800 ng·h/mL and the log10cfu [12] was 3.2. The CL/F [13] was 10.5 mL/min/kg, the “fT>MIC” value [14] was 13.1% and the CL/F [15] was 9 mL/min/kg. The “fT>MIC” value [16] was 14%, the Vd [17] was 0.38 L/kg and the log10cfu [18] was 2.9.
